GI50 and EC50 data for 15 compounds are collected here from ChEMBL document CHEMBL3808349, “Antineoplastic Agents. 585. Isolation of Bridelia ferruginea Anticancer Podophyllotoxins and Synthesis of 4-Aza-podophyllotoxin Structural Modifications” (2016).

Converted amounts (≈) assume the structure as drawn.

Holding throughout (type): functional
For one experiment, the system named is NCI-H460. In words: Growth inhibition of human NCI-H460 cells measured after 48 hrs by sulforhodamine B assay. As to conditions: NCI-H460, 48 h. Put shortly: (§1)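 Cells were seeded in RPMI1640 with 5% fetal bovine serum and incubated 24 h before serial dilutions of sample were added. After 48 h exposure, cells were fixed with trichloroacetic acid and stained with sulforhodamine B, and optical density was read by plate reader.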
A general note: The SRB assay estimates cell density from bound dye.

The nature of experiment [1]: Growth inhibition of human KM20L2 cells measured after 48 hrs by sulforhodamine B assay. As to conditions: KM-20L2, 48 h. In a few lines: as §1
Experiment [2] can be described thus: Growth inhibition of human BxPC3 cells measured after 48 hrs by sulforhodamine B assay. As to conditions: BXPC-3, 48 h. Put shortly: as §1
In the next experiment the test system is MCF7. In words: Growth inhibition of human MCF7 cells measured after 48 hrs by sulforhodamine B assay. As to conditions: MCF7, 48 h. In a few lines: as §1
A short description of experiment [3]: Growth inhibition of human SF268 cells measured after 48 hrs by sulforhodamine B assay. The note with it: SF-268, 48 h. Put shortly: as §1
Experiment [4] in a line: Growth inhibition of human DU145 cells measured after 48 hrs by sulforhodamine B assay. The note with it: DU-145, 48 h. Put shortly: as §1
The next experiment has as its system P388. In words: Growth inhibition of mouse P388 cells measured after 48 hrs by sulforhodamine B assay. The note with it: P388, 48 h, read-out: ED50 (the source's name).

Usually GI50 stands for the concentration giving 50% growth inhibition. Low values mean greater sensitivity of the cells, high ones lower sensitivity of the cells. As to `COc1cc(C2C3=C(COC3=O)N(CCc3ccc([N+](=O)[O-])cc3)c3cc4c(cc32)OCO4)cc(OC)c1OC` (stereo not drawn), the GI50 is 0.3 µg/mL (≈ 0.549 µM) in the experiment on NCI-H460; 0.26 µg/mL (≈ 0.476 µM) in experiment [1]; 0.39 µg/mL (≈ 0.714 µM) in experiment [2]; 0.08 µg/mL (≈ 0.146 µM) in the experiment with MCF7; 0.2 µg/mL (≈ 0.366 µM) in experiment [3]; 0.3 µg/mL (≈ 0.549 µM) in experiment [4].
Take `COc1cc(C2C3=C(COC3=O)N(CCc3ccc(Cl)cc3)c3cc4c(cc32)OCO4)cc(OC)c1OC` (stereo not drawn): the GI50 with NCI-H460 was determined as 0.3 µg/mL (≈ 0.56 µM); in experiment [1] it was 0.37 µg/mL (≈ 0.69 µM); in experiment [2], 0.54 µg/mL (≈ 1.01 µM); in the experiment with MCF7, 0.34 µg/mL (≈ 0.634 µM); in experiment [3] it was 0.35 µg/mL (≈ 0.653 µM); in experiment [4], 0.31 µg/mL (≈ 0.578 µM). Further, in the experiment with P388, the EC50 worked out at 2.6 µg/mL (≈ 4.85 µM).
Turning to `O=C1OCC2=C1C(c1cccc3c1OCO3)c1cc3c(cc1N2)OCO3` (stereo not drawn), the GI50 was determined as 0.021 µg/mL (≈ 0.0598 µM) in the experiment on NCI-H460; 0.065 µg/mL (≈ 0.185 µM) in experiment [2]; 0.0039 µg/mL (≈ 0.0111 µM) in the experiment on MCF7; 0.0089 µg/mL (≈ 0.0253 µM) in experiment [3]; 0.041 µg/mL (≈ 0.117 µM) in experiment [4]. In addition, in the experiment on P388, the EC50 came out at 0.17 µg/mL (≈ 0.484 µM).
On to `COc1cc(C2C3=C(COC3=O)N(CCc3ccccn3)c3cc4c(cc32)OCO4)cc(OC)c1OC` (stereo not drawn), for which the GI50 with NCI-H460 was determined as 0.34 µg/mL (≈ 0.677 µM); in experiment [1] it was 0.29 µg/mL (≈ 0.577 µM); in experiment [2] it was 0.38 µg/mL (≈ 0.756 µM); in the experiment with MCF7, 0.32 µg/mL (≈ 0.637 µM); in experiment [3], 0.33 µg/mL (≈ 0.657 µM); in experiment [4], 0.42 µg/mL (≈ 0.836 µM). In the experiment with P388, the EC50 is 2.5 µg/mL (≈ 4.97 µM).
As for `COc1cc(C2C3=C(COC3=O)N(CCCO)c3cc4c(cc32)OCO4)cc(OC)c1OC` (stereo not drawn), the 50% growth inhibitory concentration (GI50) with NCI-H460 came to 0.33 µg/mL (≈ 0.725 µM); in experiment [1], 0.38 µg/mL (≈ 0.834 µM); in experiment [2] it was 0.48 µg/mL (≈ 1.05 µM); in the experiment with MCF7, 0.34 µg/mL (≈ 0.746 µM); in experiment [3], 0.36 µg/mL (≈ 0.79 µM); in experiment [4], 0.49 µg/mL (≈ 1.08 µM). For the same compound, the EC50 with P388 came to 0.28 µg/mL (≈ 0.615 µM).
In the case of `COc1cc(C2C3=C(COC3=O)N(CCc3ccc(F)cc3)c3cc4c(cc32)OCO4)cc(OC)c1OC` (stereo not drawn), the GI50 worked out at 2.3 µg/mL (≈ 4.43 µM) with NCI-H460; 2.4 µg/mL (≈ 4.62 µM) in experiment [1]; 0.9 µg/mL (≈ 1.73 µM) in experiment [2]; 0.42 µg/mL (≈ 0.808 µM) in the experiment with MCF7; 0.52 µg/mL (≈ 1 µM) in experiment [3]; 2.5 µg/mL (≈ 4.81 µM) in experiment [4]. The EC50 in the experiment with P388 stood at 3.3 µg/mL (≈ 6.35 µM).
On to `COc1ccc(C2C3=C(COC3=O)Nc3cc(OC)c(OC)c(OC)c32)cc1O` (stereo not drawn), for which the GI50 was 10.1 µg/mL (≈ 25.3 µM) with NCI-H460; 6.5 µg/mL (≈ 16.3 µM) in experiment [2]; 7 µg/mL (≈ 17.5 µM) in the experiment with MCF7; 7.3 µg/mL (≈ 18.3 µM) in experiment [3]; > 10 µg/mL in experiment [4]. Also, the EC50 in the experiment with P388 came to 0.78 µg/mL (≈ 1.95 µM).
As for `COc1cc(C2C3=C(COC3=O)Nc3cc(OC)c(OC)c(OC)c32)cc(OC)c1OC` (stereo not drawn), the GI50 in the experiment on NCI-H460 came out at 3.6 µg/mL (≈ 8.12 µM); in experiment [2], 5.6 µg/mL (≈ 12.6 µM); in the experiment with MCF7 it was 1.7 µg/mL (≈ 3.83 µM); in experiment [3] it was 3.6 µg/mL (≈ 8.12 µM); in experiment [4], 3.3 µg/mL (≈ 7.44 µM). The EC50 in the experiment with P388 worked out at 1.3 µg/mL (≈ 2.93 µM).
In the case of `COc1cc(C2C3=C(COC3=O)N(C3CCC3)c3cc4c(cc32)OCO4)cc(OC)c1OC` (stereo not drawn), the GI50 was 0.028 µg/mL (≈ 0.062 µM) in the experiment on NCI-H460; 0.032 µg/mL (≈ 0.0709 µM) in experiment [1]; 0.04 µg/mL (≈ 0.0886 µM) in experiment [2]; 0.026 µg/mL (≈ 0.0576 µM) in the experiment on MCF7; 0.026 µg/mL (≈ 0.0576 µM) in experiment [3]; 0.047 µg/mL (≈ 0.104 µM) in experiment [4]. Moreover, the EC50 in the experiment on P388 is 0.24 µg/mL (≈ 0.532 µM).
Regarding `COc1cc(C2C3=C(COC3=O)N(C3CCCCC3)c3cc4c(cc32)OCO4)cc(OC)c1OC` (stereo not drawn), the concentration for 50% growth inhibition (GI50) stood at 0.27 µg/mL (≈ 0.563 µM) in the experiment on NCI-H460; 0.24 µg/mL (≈ 0.5 µM) in experiment [1]; 0.17 µg/mL (≈ 0.355 µM) in experiment [2]; 0.052 µg/mL (≈ 0.108 µM) in the experiment on MCF7; 0.066 µg/mL (≈ 0.138 µM) in experiment [3]; 0.27 µg/mL (≈ 0.563 µM) in experiment [4]. Moreover, the EC50 in the experiment on P388 was determined as 3.4 µg/mL (≈ 7.09 µM).
With `COc1cc(C2C3=C(COC3=O)Nc3cc4c(cc32)OCO4)cc(OC)c1OC` (stereo not drawn), in the experiment on P388, the EC50 was found to be 0.0018 µg/mL (≈ 0.00453 µM).
`COc1cc([C@@H]2c3cc4c(c(O[C@@H]5O[C@H](CO)[C@@H](O)[C@H](O)[C@H]5O)c3C[C@H]3COC(=O)[C@@H]32)OCO4)cc(OC)c1OC`: the GI50 with NCI-H460 was 0.28 µg/mL (≈ 0.486 µM); in experiment [1], > 1 µg/mL; in experiment [2] it was > 1 µg/mL; in the experiment with MCF7 it was 0.85 µg/mL (≈ 1.47 µM); in experiment [3] it was 0.27 µg/mL (≈ 0.468 µM); in experiment [4], > 1 µg/mL. The EC50 with P388 is 0.21 µg/mL (≈ 0.364 µM).
Take `COc1cc([C@@H]2c3cc4c(c(O)c3C[C@H]3COC(=O)[C@@H]32)OCO4)cc(OC)c1OC` [BETA-PELTATIN A]: the 50% growth inhibitory concentration (GI50) in the experiment on NCI-H460 is 0.00077 µg/mL (≈ 0.00186 µM); in experiment [1] it was 0.0076 µg/mL (≈ 0.0183 µM); in experiment [2], 0.0012 µg/mL (≈ 0.0029 µM); in the experiment on MCF7, 0.00055 µg/mL (≈ 0.00133 µM); in experiment [3], 0.0004 µg/mL (≈ 0.000965 µM); in experiment [4], 0.0021 µg/mL (≈ 0.00507 µM). For the same compound, in the experiment on P388, the EC50 is 0.0031 µg/mL (≈ 0.00748 µM).
Turning to `COc1cc([C@H]2c3cc4c(cc3C[C@H]3COC(=O)[C@H]32)OCO4)cc(OC)c1OC` [ISOPICRODEOXYPODOPHYLLOTOXIN], the EC50 in the experiment on P388 is < 0.1 µg/mL.
The same measure, in the same setting: then `COc1cc([C@@H]2c3cc4c(cc3[C@H](O)[C@H]3COC(=O)[C@H]23)OCO4)cc(OC)c1OC` [PODOFILOX], with 0.0043 µg/mL (≈ 0.0104 µM).
